Tests used:
[1] = test system: HbSS-Townes mice; experiment: Townes SCD model, 30 days daily oral dosing; format: in vivo; conditions: 30 days
[2] = test system: HbSS-Townes mice; experiment: HbSS-Townes vaso-occlusive crisis model; format: in vivo
[3] = test system: erythroid cells from CD34+ progenitors of SCD patients; experiment: HbF induction in SCD patient-derived erythroblasts; format: cell-based, human; conditions: 10 μM IMR-687, five days, n=9, P<0.01
Summary of the method: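 CD34⁺ progenitors came from the blood or bone marrow of nine SCD donors. Cells grew seven days with 15% BIT 9500, 2 mM L-glutamine, IL-3 (10 ng/mL), IL-6 and SCF (100 ng/mL). CD36⁺ cells were then isolated and grown five days with SCF, IL-3 and EPO (2 UI/mL) plus DMSO, 30 μM hydroxyurea or 10 μM test compound. HbF⁺ cells (%) and HbF MFI were read by PE-anti-HbF FACS, gated LiveDead⁻/GPA⁺/Band3⁺.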

[4] = test system: K562 cells; experiment: Cytotoxicity in K562 cells; format: cell-based, human; conditions: end of 72-h culture
Summary of the method: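 Actively growing K562 cells were cultured for 72 h with increasing concentrations of the test compound. Terminal viability was scored by automated cell counting or trypan-blue exclusion, or by an ATP-based luminescence assay. Apoptosis was checked by Annexin V flow cytometry.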

[5] = biological target: PDE1B (Homo sapiens, UniProt Q01064); experiment: PDE enzyme inhibition, radiometric assay; format: biochemical
Summary of the method: (§1)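 Recombinant human PDE enzymes (33 in the panel) were incubated in vitro with increasing concentrations of the test compound. Enzyme activity was measured radiometrically and IC50 values derived.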

[6] = biological target: PDE8B (Homo sapiens, UniProt O95263); experiment: PDE enzyme inhibition, radiometric assay; format: biochemical
Summary of the method: as §1

[7] = Genotoxicity
[8] = biological target: PDE6AB (Homo sapiens, UniProt P16499+P35913); experiment: PDE enzyme inhibition, radiometric assay; format: biochemical
Summary of the method: as §1

[9] = biological target: PDE4B3 (Homo sapiens, UniProt Q07343); experiment: PDE enzyme inhibition, radiometric assay; format: biochemical
Summary of the method: as §1

[10] = biological target: PDE4D3 (Homo sapiens, UniProt Q08499); experiment: PDE enzyme inhibition, radiometric assay; format: biochemical
Summary of the method: as §1

[11] = biological target: PDE5A1 (Homo sapiens, UniProt O76074); experiment: PDE enzyme inhibition, radiometric assay; format: biochemical
Summary of the method: as §1

[12] = biological target: PDE6C (Homo sapiens, UniProt P51160); experiment: PDE enzyme inhibition, radiometric assay; format: biochemical
Summary of the method: as §1

[13] = Brain and plasma exposure in mice; format: in vivo, C57Bl/6J mice
[14] = test system: rats; experiment: Long-term toxicology study in normal rats; format: in vivo; conditions: data not shown
[15] = biological target: PDE2A3 (Homo sapiens, UniProt O00408); experiment: PDE enzyme inhibition, radiometric assay; format: biochemical
Summary of the method: as §1

[16] = biological target: PDE4D2 (Homo sapiens, UniProt Q08499); experiment: PDE enzyme inhibition, radiometric assay; format: biochemical
Summary of the method: as §1

[17] = biological target: PDE5A3 (Homo sapiens, UniProt O76074); experiment: PDE enzyme inhibition, radiometric assay; format: biochemical
Summary of the method: as §1

[18] = test system: UT-7 cells; experiment: HbF induction in UT-7 cells; format: cell-based, human; conditions: GM-CSF dependent erythroid line UT-7; data not shown
[19] = biological target: PDE4B1 (Homo sapiens, UniProt Q07343); experiment: PDE enzyme inhibition, radiometric assay; format: biochemical
Summary of the method: as §1

[20] = biological target: PDE1C (Homo sapiens, UniProt Q14123); experiment: PDE enzyme inhibition, radiometric assay; format: biochemical
Summary of the method: as §1

[21] = biological target: PDE7B (Homo sapiens, UniProt Q9NP56); experiment: PDE enzyme inhibition, radiometric assay; format: biochemical
Summary of the method: as §1

[22] = biological target: PDE4B2 (Homo sapiens, UniProt Q07343); experiment: PDE enzyme inhibition, radiometric assay; format: biochemical
Summary of the method: as §1

[23] = Locomotor activity and behavioral responses in toxicology studies; format: in vivo; conditions: data not shown
[24] = biological target: PDE4D4 (Homo sapiens, UniProt Q08499); experiment: PDE enzyme inhibition, radiometric assay; format: biochemical
Summary of the method: as §1

[25] = biological target: PDE4D5 (Homo sapiens, UniProt Q08499); experiment: PDE enzyme inhibition, radiometric assay; format: biochemical
Summary of the method: as §1

[26] = biological target: PDE3B (Homo sapiens, UniProt Q13370); experiment: PDE enzyme inhibition, radiometric assay; format: biochemical
Summary of the method: as §1

[27] = biological target: PDE5A2 (Homo sapiens, UniProt O76074); experiment: PDE enzyme inhibition, radiometric assay; format: biochemical
Summary of the method: as §1

[28] = biological target: PDE9A2 (Homo sapiens, UniProt O76083); experiment: PDE enzyme inhibition, radiometric assay; format: biochemical; conditions: IC50, recombinant human PDE9A2
Summary of the method: as §1

[29] = biological target: PDE4A4 (Homo sapiens, UniProt P27815); experiment: PDE enzyme inhibition, radiometric assay; format: biochemical
Summary of the method: as §1

[30] = test system: K562 cells; experiment: HbF induction in K562 cells; format: cell-based, human; conditions: 72 h
[31] = test system: dogs; experiment: Long-term toxicology study in dogs; format: in vivo
[32] = biological target: PDE7A (Homo sapiens, UniProt Q13946); experiment: PDE enzyme inhibition, radiometric assay; format: biochemical
Summary of the method: as §1

[33] = biological target: PDE10A2 (Homo sapiens, UniProt Q9Y233); experiment: PDE enzyme inhibition, radiometric assay; format: biochemical
Summary of the method: as §1

Sequence of PDE9A2 (O76083 1-533 isoform O76083-2): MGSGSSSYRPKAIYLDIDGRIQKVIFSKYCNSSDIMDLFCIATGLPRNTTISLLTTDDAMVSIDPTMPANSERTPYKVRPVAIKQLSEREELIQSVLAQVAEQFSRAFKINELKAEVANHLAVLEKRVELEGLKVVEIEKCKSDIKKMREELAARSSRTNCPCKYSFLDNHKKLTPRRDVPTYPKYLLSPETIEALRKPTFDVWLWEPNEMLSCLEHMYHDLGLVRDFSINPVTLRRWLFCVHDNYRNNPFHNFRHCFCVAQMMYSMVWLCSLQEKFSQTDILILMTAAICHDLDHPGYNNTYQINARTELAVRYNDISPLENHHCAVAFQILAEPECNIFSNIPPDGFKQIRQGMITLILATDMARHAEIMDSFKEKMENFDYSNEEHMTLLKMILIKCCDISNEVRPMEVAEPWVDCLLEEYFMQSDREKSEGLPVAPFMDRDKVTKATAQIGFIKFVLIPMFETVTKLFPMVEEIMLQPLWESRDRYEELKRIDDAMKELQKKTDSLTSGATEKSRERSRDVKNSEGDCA
Sequence of PDE6AB (P16499 whole entry): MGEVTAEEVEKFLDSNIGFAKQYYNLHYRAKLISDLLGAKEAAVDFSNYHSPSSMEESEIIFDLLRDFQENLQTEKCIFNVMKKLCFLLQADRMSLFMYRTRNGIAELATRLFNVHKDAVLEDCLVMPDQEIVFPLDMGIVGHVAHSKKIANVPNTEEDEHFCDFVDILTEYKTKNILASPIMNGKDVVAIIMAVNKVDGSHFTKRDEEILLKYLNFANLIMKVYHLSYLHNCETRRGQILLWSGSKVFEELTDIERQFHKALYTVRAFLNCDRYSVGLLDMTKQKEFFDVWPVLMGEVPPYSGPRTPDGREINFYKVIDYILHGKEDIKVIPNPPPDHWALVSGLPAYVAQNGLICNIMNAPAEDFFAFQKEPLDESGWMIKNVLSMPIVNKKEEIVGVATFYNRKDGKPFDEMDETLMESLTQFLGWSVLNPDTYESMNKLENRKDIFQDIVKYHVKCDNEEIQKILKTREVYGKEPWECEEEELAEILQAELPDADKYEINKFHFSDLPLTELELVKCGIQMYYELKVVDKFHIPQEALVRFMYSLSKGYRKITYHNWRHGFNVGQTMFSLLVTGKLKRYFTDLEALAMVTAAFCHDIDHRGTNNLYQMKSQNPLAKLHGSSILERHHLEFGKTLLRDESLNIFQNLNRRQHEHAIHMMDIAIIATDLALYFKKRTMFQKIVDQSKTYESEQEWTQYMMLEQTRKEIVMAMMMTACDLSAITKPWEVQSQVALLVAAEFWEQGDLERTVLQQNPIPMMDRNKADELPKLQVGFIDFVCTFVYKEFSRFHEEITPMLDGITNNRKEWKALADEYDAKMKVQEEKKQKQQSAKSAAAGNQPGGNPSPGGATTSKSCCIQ
Sequence of PDE6AB (P35913 whole entry): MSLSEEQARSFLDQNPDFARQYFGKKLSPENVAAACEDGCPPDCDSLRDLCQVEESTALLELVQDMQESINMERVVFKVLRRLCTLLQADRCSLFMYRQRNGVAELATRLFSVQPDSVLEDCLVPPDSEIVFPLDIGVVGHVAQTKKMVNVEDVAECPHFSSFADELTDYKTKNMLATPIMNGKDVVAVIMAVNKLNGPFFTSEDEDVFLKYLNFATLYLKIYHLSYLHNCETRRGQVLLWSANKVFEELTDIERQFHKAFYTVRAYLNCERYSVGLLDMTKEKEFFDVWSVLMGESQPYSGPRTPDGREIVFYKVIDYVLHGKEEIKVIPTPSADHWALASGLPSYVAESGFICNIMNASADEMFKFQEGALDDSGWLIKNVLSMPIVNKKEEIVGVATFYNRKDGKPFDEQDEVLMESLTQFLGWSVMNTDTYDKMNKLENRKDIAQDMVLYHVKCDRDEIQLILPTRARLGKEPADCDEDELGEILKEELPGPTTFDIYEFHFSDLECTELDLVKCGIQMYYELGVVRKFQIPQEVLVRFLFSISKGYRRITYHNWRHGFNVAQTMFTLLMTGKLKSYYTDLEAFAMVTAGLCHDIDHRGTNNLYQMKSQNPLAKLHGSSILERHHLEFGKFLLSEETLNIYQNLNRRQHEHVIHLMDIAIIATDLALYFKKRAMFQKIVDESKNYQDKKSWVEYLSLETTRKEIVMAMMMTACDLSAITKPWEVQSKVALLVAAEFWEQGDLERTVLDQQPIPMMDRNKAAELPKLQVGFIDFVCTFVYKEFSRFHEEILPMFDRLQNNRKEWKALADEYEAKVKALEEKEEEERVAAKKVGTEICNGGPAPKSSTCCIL
Sequence of PDE3B (Q13370 whole entry): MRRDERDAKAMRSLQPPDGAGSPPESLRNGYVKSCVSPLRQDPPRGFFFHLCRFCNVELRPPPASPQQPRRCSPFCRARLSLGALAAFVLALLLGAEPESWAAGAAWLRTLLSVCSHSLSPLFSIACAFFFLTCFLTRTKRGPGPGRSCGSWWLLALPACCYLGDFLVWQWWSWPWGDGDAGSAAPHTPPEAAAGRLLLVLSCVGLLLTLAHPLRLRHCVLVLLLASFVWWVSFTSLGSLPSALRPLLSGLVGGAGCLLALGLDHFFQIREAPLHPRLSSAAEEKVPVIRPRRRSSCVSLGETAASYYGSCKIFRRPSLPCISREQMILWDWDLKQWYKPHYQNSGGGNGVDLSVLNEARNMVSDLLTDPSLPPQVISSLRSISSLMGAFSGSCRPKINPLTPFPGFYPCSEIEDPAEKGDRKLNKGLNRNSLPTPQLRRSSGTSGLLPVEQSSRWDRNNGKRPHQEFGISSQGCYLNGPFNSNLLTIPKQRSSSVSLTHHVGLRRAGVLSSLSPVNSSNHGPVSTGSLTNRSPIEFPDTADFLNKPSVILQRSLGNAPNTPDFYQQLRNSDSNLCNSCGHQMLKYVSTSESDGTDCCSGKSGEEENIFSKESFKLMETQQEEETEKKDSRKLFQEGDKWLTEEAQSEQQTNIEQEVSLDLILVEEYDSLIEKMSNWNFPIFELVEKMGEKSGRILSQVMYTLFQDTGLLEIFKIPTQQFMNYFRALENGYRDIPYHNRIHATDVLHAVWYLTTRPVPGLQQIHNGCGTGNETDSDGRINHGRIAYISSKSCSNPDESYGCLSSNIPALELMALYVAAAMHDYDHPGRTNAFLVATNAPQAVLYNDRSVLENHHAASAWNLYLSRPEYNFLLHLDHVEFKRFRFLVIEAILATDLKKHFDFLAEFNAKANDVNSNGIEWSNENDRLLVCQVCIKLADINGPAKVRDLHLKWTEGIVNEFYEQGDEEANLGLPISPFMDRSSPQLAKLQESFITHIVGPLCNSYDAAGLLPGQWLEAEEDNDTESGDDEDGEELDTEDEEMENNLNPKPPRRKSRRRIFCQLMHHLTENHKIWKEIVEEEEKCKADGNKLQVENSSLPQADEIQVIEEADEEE
Sequence of PDE4D3 (Q08499 1-673 isoform Q08499-2): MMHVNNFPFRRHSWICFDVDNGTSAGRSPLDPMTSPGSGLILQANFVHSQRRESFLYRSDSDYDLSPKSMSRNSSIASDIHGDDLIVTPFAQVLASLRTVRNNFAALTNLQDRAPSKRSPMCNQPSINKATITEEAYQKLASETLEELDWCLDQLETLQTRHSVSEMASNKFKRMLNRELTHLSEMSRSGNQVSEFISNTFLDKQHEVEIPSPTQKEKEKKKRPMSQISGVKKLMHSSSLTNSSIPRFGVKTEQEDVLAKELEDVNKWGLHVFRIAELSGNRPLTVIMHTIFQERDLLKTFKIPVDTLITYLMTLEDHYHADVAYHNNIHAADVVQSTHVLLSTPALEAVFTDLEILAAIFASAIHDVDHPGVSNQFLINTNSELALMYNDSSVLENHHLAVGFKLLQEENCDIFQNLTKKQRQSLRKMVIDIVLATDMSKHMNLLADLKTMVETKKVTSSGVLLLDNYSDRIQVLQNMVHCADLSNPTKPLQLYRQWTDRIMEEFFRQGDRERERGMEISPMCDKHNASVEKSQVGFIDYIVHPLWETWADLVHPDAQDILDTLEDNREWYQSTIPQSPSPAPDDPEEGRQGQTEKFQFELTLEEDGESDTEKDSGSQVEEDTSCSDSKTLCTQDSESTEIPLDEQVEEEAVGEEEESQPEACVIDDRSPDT
Sequence of PDE8B (O95263 whole entry): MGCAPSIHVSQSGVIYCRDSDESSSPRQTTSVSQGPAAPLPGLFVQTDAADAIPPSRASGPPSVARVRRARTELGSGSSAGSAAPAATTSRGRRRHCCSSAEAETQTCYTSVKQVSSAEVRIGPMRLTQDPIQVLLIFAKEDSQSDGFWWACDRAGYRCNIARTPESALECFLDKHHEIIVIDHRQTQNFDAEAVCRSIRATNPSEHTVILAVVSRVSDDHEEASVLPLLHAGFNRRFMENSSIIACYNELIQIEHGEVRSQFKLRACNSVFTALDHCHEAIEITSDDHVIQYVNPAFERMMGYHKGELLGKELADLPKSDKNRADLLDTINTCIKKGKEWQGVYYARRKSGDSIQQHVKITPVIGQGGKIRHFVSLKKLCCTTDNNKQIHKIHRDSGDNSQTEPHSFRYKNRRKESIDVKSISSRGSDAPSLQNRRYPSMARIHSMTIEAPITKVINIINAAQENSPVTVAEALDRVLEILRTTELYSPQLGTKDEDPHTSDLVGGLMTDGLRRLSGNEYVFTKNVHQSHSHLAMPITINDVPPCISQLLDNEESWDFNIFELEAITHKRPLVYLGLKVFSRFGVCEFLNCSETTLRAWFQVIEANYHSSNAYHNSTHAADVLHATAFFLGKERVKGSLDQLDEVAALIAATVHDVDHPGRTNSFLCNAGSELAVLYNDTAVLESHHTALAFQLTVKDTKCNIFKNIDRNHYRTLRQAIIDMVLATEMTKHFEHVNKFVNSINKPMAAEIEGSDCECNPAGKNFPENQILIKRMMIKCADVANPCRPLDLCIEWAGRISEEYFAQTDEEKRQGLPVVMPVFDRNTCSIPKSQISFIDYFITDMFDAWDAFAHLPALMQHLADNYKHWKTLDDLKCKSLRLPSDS

- IC50 [5]: 8.48 µM
- IC50 [6]: > 100 µM
- IC50 [8]: > 100 µM
- IC50 [9]: > 100 µM
- IC50 [10]: > 100 µM
- IC50 [11]: > 100 µM
- IC50 [12]: > 100 µM
- brain exposure levels lower than PF-04447943 ([13]; C57Bl/6J mice, 10 mg/kg/day for five days): 5 fold
- Kp at 5 days ([13]; C57Bl/6J, mouse, brain/plasma, 10 mg/kg/day): 0.07
- IC50 [15]: > 100 µM
- IC50 [16]: > 100 µM
- IC50 [17]: > 100 µM
- IC50 [19]: > 100 µM
- IC50 [20]: 12.2 µM
- IC50 [21]: > 100 µM
- IC50 [22]: > 100 µM
- IC50 [24]: > 100 µM
- IC50 [25]: > 100 µM
- IC50 [26]: > 100 µM
- IC50 [27]: 81.9 µM
- IC50 [28]: 0.01 µM
- IC50 [29]: > 100 µM
- IC50 [32]: > 100 µM
- IC50 [33]: > 100 µM
SMILES: C[C@@H]1CN(Cc2ncccn2)C[C@H]1c1cn2c(C3CCOCC3)ncc2c(=O)[nH]1 [IMR-687]
- WBC lower than vehicle ([1]; 30 mg/kg): 36%
- increase in Hb ([1]; 30 mg/kg): 1.5 g/dL
- increase in hematocrit ([1]; 30 mg/kg): 10%
- increase in mature RBC ([1]; 30 mg/kg): 27%
- increase in plasma nitrite levels ([1]; 30 mg/kg): ~2.5 fold
- reduction in reticulocyte counts ([1]; 30 mg/kg): 36%
- reduction of MPO levels ([1]; 30 mg/kg): 2.3 fold
- reduction of plasma bilirubin and LDH vs vehicle treated SS mice ([1]; 30 mg/kg): over 2 fold
- reduction of plasma free Hb levels ([1]; 30 mg/kg): over 55%
- lung MPO levels ([1]; 30 mg/kg, HbSS-Townes vehicle 3.1 mU/L, P<0.0001): 1.3 mU/L
- reduction of lung arginase vs vehicle ([1]; 30 mg/kg, P<0.0001): 25%
- plasma bilirubin ([1]; 30 mg/kg, P<0.01): 4.7 mg/dL
- LDH activity ([1]; 30 mg/kg, P<0.05): 102 AU
- plasma nitrite levels ([1]; 30 mg/kg, untreated SS mice 0.56 mg/mL, P<0.05): 1.39 mg/mL
- WBC count ([1]; 30 mg/kg, vehicle 38.2×10^9/L, P<0.05): 2.41e+10 L⁻¹
- decrease in sickled RBC vs vehicle ([1]; 30 mg/kg/day): 2 fold
- increase in the percent of HbF+ F-cells vs vehicle ([1]; 30 mg/kg/day): greater than 3 fold
- percent of HbF+ F-cells ([1]; 30 mg/kg/day, vehicle 8.4%): 27.3%
- percent sickled RBC ([1]; 30 mg/kg/day, vehicle 56.3%): 24.4%
- microvascular stasis ([2]; 10 mg/kg/day for ten days, 1 h in normoxia, vehicle 33%, P<0.05): 20%
- microvascular stasis ([2]; 10 mg/kg/day for ten days, 4 h in normoxia, vehicle 16%, ns): 14%
- microvascular stasis ([2]; 30 mg/kg/day for ten days, 4 h in normoxia, vehicle 16%, P<0.01): 7%
- percentage of F-cells (HbF positive) ([3]; DMSO control 13.3%): 21.9%
- intensity of HbF staining (MFI) ([3]; control 6073±1217): 7813±1374
- Cytotoxicity (cell counts) [4]: not observed
- genotoxicity [7]: not genotoxic
- peripheral WBC counts ([14]; normal rats, up to 6 months, super-physiological doses): did not result in any reduction in peripheral WBC counts
- myelotoxicity, histological examination of bone marrow smears ([14]; rats): did not demonstrate any myelotoxicity
- HbF induction [18]: Induction of HbF by IMR-687 was observed
- effect on locomotor activity or behavioral responses [23]: no effect
- HbF induction (ELISA) [30]: dose-dependently induced more HbF than either BAY73-6691 or BAY 41-2271
- HbF induction relative to a dose of HU that demonstrated cytotoxicity ([30]; 10 μM IMR-687): 4.6 times
- myelotoxicity, histological examination of bone marrow smears ([31]; data not shown): did not demonstrate any myelotoxicity
- peripheral WBC counts ([31]; up to 9 months, oral daily 10, 25, or 50 mg/kg): did not result in any reduction in peripheral WBC counts
